In the library only some 3.9% were active in any assay of this set; here they are far more common.
TIM10 inh – growth inhibitors of TIM10 yeast strain; S. cerevisiae TIM10 strain growth, BacTiter-Glo luminescence, 24 h; inhibition, % at 10 µM; 330,000 tested, 1.4% active; AID 463195;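 active means inhibition of 40% or more at the single tested concentration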;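 further: wild-type TIM10 isogenic control strain grown at permissive 25 °C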
tim23-1 inh – tim23-1 yeast growth inhibition. S. cerevisiae tim23-1 growth, BacTiter-Glo luminescence, 24 h. inhibition, % at 20 µM. 330,000 tested, 1.3% active. AID 463212;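 active means growth inhibition of the mutant yeast at or above 50%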;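 further: temperature-sensitive mutant grown at 25 °C; plate controls were DMSO-treated mutant yeast for no effect and medium wells lacking yeast for full effect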
UPR XBP1 act – adaptive UPR (XBP1) activation | CHO-XBP1 luciferase reporter, IRE1-XBP1 UPR activation, luminescence; percent of tunicamycin response, DMSO as zero | activation, % at 20 µM | 330,000 tested, 0.33% active | AID 463104;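 active means versus positive control, 20 µM dose yields 30% or more activation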;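 further: 100% = tunicamycin at 10 µg/mL and 0% = DMSO only wells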
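Material – CHO cell line with stable XBP1 luciferase reporter · Buffer or medium – F12 plus 10% FBS · Compound – single point, 20 µM final compound, 1% DMSO · Schedule – 16-18 h cell attachment at 37 °C, then 6 h compound exposure · Signal – Steady-Glo luminescence read · Benchmarks – high control tunicamycin 10 µg/mL final, low control DMSO vehicle only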
CHOP UPR activ – apoptotic UPR (CHOP) activation | CHO-CHOP luciferase reporter, luminescence; percent of tunicamycin response over DMSO baseline | activation, % at 10 µM | 330,000 tested, 0.34% active;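 active means at 10 µM dose, activation of 40% or more, normalized to positive control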;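 further: 100% = tunicamycin at 10 µg/mL and 0% = DMSO alone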
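Test system: CHO-CHOP cells, stable luciferase reporter of PERK-eIF2a-CHOP signalling | Quantity: 500 CHO-CHOP cells per well | Buffer or medium: F12 plus 10% serum | Compound dosing: 10 µM single point, 0.5% DMSO | Schedule: 6 h compound treatment, 37 °C | Signal: Luciferase luminescence | Control set: Tunicamycin high control, DMSO low control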
tim10-1 inh – growth inhibitors of tim10-1 mutant yeast | S. cerevisiae tim10-1 ts strain growth, BacTiter-Glo, 24 h | inhibition, % at 20 µM | 330,000 tested, 2.2% active;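 active means inhibition of at least 40%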;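 further: mutant grown at 25 °C; 0% = DMSO wells with yeast and 100% = wells holding no yeast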
tim10-1 conf – confirmation of tim10-1 mutant yeast growth inhibitors | shares compounds with tim10-1 inh | S. cerevisiae tim10-1 ts strain growth, BacTiter-Glo, 24 h | inhibition, % at 20 µM | 7,400 tested, 56% active;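 active means inhibition of yeast growth at or above a set limit in either of two repeat tests at 20 µM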;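 further: tim10-1 mutant grown at permissive 25 °C to find synthetic lethal compounds; 0% = DMSO yeast wells and 100% = medium wells without yeast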
Starred values were filed as active, the others as inactive; . = no result given.

SMILES	TIM10 inh	tim23-1 inh	UPR XBP1 act	CHOP UPR activ	tim10-1 inh	tim10-1 conf
O=C(NCc1cccnc1)c1ccc(-c2cc(Cl)ccc2Cl)o1	15.0	32.6	3.9	-1.1	40.2*	29.9
CCCc1cc(C(=O)N2CCCN(C)CC2)cs1	-6.0	7.2	-0.9	-2.1	-5.1	.
CCSc1nnc(NC(=O)c2cccc(OCc3c(C)noc3C)c2)s1	11.1	6.0	0.1	-0.2	40.0	11.2
CCc1c(C)[nH]c2ccc(OC)cc2c1=S	16.0	23.9	-4.2	-1.0	46.2*	35.9*
CC(=O)c1sc(N/N=C2\CC3CC2C(C)C3(C)C)nc1C (configuration not stated)	18.3	19.6	-2.8	6.2	45.1*	28.5
Nc1ccccc1C(=O)N1CCc2ccccc21	2.1	9.6	0.0	4.4	21.5	.
COc1ccc2cc(C(=O)N/N=C/c3cc(OC)c(OC)c(OC)c3)[nH]c2c1	28.5	38.7	4.3	1.6	40.5*	26.2
O=c1c2ccccc2nc2c3ccccc3c(NCCO)nn12	32.0	35.7	8.4	-1.5	41.8*	32.5*
Cc1cnc(C(=O)OCC(=O)Nc2ccc(Br)cc2F)cn1	-6.1	15.3	0.8	0.6	8.6	.
Cc1ccc(S(=O)(=O)NCc2ccccc2)cc1C(=O)N1CCCC(C(F)(F)F)C1 (configuration not stated)	13.5	19.8	-0.9	0.9	15.8	.
Cc1nnc(-c2ccc(Cl)cc2)nc1NCCN(C)C	2.4	-6.1	-2.3	-1.1	4.8	.
O=C(/C=C/c1ccc(O)c(O)c1)OC(Cc1ccc(O)c(O)c1)C(=O)O (configuration not stated)	-8.9	-1.9	5.4	-0.2	-9.2	.
Cc1ccc(OCCn2cnc3cc([N+](=O)[O-])ccc3c2=O)cc1	25.9	18.2	-0.2	-0.4	45.9*	22.1
Cc1ccccc1CNC(=O)c1ccc(Cl)c([N+](=O)[O-])c1	-0.5	45.4	-2.0	0.9	43.0*	22.1
CCOC(=O)c1cnc2c(ccc3ccccc32)c1N	17.1	-6.4	6.0	6.7	-8.8	.
COc1ccc(C(=O)c2c3ccc(OC)cc3[n+]([O-])n2Cc2ccc(C(N)=O)cc2)cc1	5.8	7.9	1.9	6.0	2.9	.
CCn1c(=O)n(CC)c2cc(N3CCCC3)c(NC(=O)c3cc(Br)ccc3OC)cc21	4.3	40.5	9.4	-0.9	44.4*	-2.6
CCN(CC)S(=O)(=O)c1ccc2oc(C(=O)NC3CCCc4ccccc43)c(C)c2c1 (configuration not stated)	4.5	8.8	2.8	-0.4	5.0	.
CCOc1ccc(NC(=S)NC(C)c2cccs2)cc1 (configuration not stated)	22.3	43.2	1.9	0.7	20.0	.
COc1ccc2c(c1OC)C(=O)N1N=C(c3ccc(Cl)cc3)CC21 (configuration not stated)	31.0	38.8	0.2	3.6	46.4*	33.0*
CCc1cc2ccc(OC)cc2nc1SCC(=O)NNC(=O)c1ccco1	25.8	49.4	-2.8	0.5	42.7*	23.7
O=C(NC(=S)Nc1ccc(F)cc1)C1CCCCC1	14.6	41.8	-1.1	8.1	22.9	.
COc1c(O)cc2c(c1O)C(=O)CC(c1ccccc1)O2 (configuration not stated)	8.8	43.8	3.9	4.2	28.2	.
c1ccc(Nc2nnc(-c3cccnc3)s2)cc1	-11.7	7.6	-5.2	2.4	9.6	.
COc1ccc(NC(=O)CSc2nnc(C)n2N)cc1S(=O)(=O)N1CCCCC1	2.7	14.6	-2.1	0.1	9.3	.
Cc1ccc(S(=O)(=O)CCSC(=N)N)cc1	0.0	26.5	-1.2	-1.2	32.0	.
Cc1ccc(-n2c(Cc3ccccc3)n[nH]c2=S)cc1	7.6	5.2	2.5	-1.5	40.4*	20.5
COc1ccc(C2C(=O)N(C3CCCCC3)CC(=O)N2C2CCCC2)cc1 (configuration not stated)	24.7	25.6	1.1	-0.8	13.0	.
Cc1ccnc(SCc2cc(=O)c(OC(=O)c3ccc(Br)o3)co2)n1	36.9	37.8	0.7	1.5	46.5*	28.9*
COc1ccccc1NC1CCCCC1NS(=O)(=O)c1ccc(C)cc1 (configuration not stated)	6.7	37.9	-10.4	-1.0	48.0*	-8.8
